Assay outcomes deposited in PubChem BioAssay by Johns Hopkins Ion Channel Center.
RGS4 block – RGS4 inhibitors, primary screen, cell-based, HEK293 M3R inducible RGS4, calcium flux; hit rate 0.45% among 310,000; B-score at 10 µM; Regulator of G-protein signaling 4 (Homo sapiens), P49798; Fluo-4 calcium flux; stronger effect = higher value; triggered by carbachol at its EC20;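 active means B-score, a plate-corrected calcium signal, over three deviations above library mean, with baseline fluorescence within five deviations of library mean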;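 further: RGS4 expression induced by doxycycline in cells with stable M3 receptor; B-score is computed from the integrated fluorescence ratio over baseline after carbachol; higher B-score means a larger calcium signal and so more RGS4 inhibition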
Target sequence (P49798 whole entry, looked up): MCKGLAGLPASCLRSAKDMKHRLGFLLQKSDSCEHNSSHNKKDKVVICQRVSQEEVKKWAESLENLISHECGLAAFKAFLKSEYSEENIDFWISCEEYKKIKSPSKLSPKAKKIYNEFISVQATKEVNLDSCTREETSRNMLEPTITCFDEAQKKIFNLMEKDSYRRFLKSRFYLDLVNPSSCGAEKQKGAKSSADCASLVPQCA
MrgX1 antag – antagonists of human MrgX1 receptor, primary screen, HEK293 cells, Fluo-4 calcium flux | B-score at 10 µM | BAM8-22 antagonism; stronger effect = lower value | hit rate 1.3% among 310,000 | AID 588676, 2011 | Mas-related G-protein coupled receptor member X1 (Homo sapiens), Q96LB2;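 active means calcium-response B-score plate-corrected more than 3 library SD below zero, starting fluorescence within 5 deviations, no agonist response on first addition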;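 further: peak minus trough fluorescence over baseline after final BAM8-22 challenge near maximal dose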
Target sequence (Q96LB2 whole entry, looked up): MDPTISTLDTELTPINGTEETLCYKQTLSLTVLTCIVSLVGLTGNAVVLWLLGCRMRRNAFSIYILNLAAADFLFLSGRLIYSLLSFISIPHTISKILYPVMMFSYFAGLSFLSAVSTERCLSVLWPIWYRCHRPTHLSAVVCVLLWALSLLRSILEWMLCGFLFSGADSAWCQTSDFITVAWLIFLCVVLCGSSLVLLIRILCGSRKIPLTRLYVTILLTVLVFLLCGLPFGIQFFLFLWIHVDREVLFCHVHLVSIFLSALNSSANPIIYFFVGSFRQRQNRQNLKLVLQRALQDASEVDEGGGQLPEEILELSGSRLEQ
RGS4 act – RGS4 potentiators or activators, primary screen, cell-based, HEK293 M3R inducible RGS4, calcium flux; hit rate 0.92% among 310,000; carbachol calcium flux Fluo4; stronger effect = lower value; B-score at 10 µM; AID 463111, 2010;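 active means B-score of the integrated calcium signal more than 4 SD below the library mean, with starting fluorescence not abnormally high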;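 further: negative B-score means reduced calcium response which marks RGS4 activation or potentiation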
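Also added: carbachol at ECmax as muscarinic agonist stimulus; Assay system: HEK293 cells with stable M3R and inducible RGS4; Timing: overnight RGS4 induction, 30 min dye load 37 °C, 20 min compound RT; Measured by: Fluo4-AM (2 µM) calcium-flux fluorescence, kinetic read.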
MrgX1 PAM – positive allosteric modulators of MrgX1, primary screen, HEK293 cells, Fluo-4 calcium flux; hit rate 0.63% among 310,000; AID 588675, 2011; Mas-related G-protein coupled receptor member X1 (Homo sapiens), Q96LB2; B-score at 10 µM; FDSS; stronger effect = higher value;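 active means plate-corrected calcium response at least 3 library SD above typical, normal starting fluorescence, not activating the receptor alone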;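 further: compound read alongside a low EC10 to EC30 dose of BAM8-22 agonist; peak minus trough fluorescence over baseline measured at the second addition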
MrgX1 ag – agonists of human MrgX1 receptor, primary screen, HEK293 cells, Fluo-4 calcium flux; Mas-related G-protein coupled receptor member X1 (Homo sapiens), Q96LB2; Fluo-4 calcium fluorescence, agonist mode; stronger effect = higher value; AID 588627, 2011; hit rate 0.44% among 310,000; B-score at 10 µM;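 active means calcium response B-score plate-corrected fluorescence ratio at least 3 library SD, with starting fluorescence B-score inside 5 SD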
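Material: MrgX1-expressing HEK293 cells / Dosing: compound as first of three additions / Incubation: overnight seeding, then 1 h dark dye loading / Signal: Fluo-4 NW calcium fluorescence / Evaluation: B-scored fluorescence response ratio / Benchmarks: positive and negative control wells on each plate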
* marks the source's active call; other numbers are inactive results; i = inactive; · = no result given. An excerpt weighted towards active compounds, which were near 3.5% of everything screened.

SMILES | RGS4 block | MrgX1 antag | RGS4 act | MrgX1 PAM | MrgX1 ag
N#C/C(=C/c1ccc(-c2cc(C(=O)O)cc(C(=O)O)c2)o1)c1nc2ccccc2s1 | i | i | i | i | 27*
CCN(CC)CCOC(c1ccccc1)c1ccc(C)cc1 (configuration not stated) | i | i | i | i | i
O=C(COC(=O)c1cccnc1Cl)NCc1ccco1 | i | i | i | i | i
Cc1cccc(C(=O)NN2C(=O)C3C(c4ccccc4)C=CC(c4ccccc4)C3C2=O)c1 (configuration not stated) | i | i | -7.1* | i | i
COc1ccccc1/C=c1\sc2nc(-c3ccco3)nn2c1=O | i | i | i | i | i
CCOc1cc(/C=C/c2nc3cc(C)c(C)cc3s2)ccc1OCC(=O)N1CCOCC1 | i | i | i | i | i
CC(C)(C)OC(=O)NCCCCCNC(=O)c1[nH]cnc1C(=O)N[C@@H](Cc1ccccc1)C(=O)OCc1ccccc1 | i | i | -7.5* | i | i
COc1ccc(OC)c(N=CC2=C(O)CC(C)(C)CC2=O)c1 | i | i | i | i | i
Cc1cccc(C)c1-n1cccc1/C=C1\SC(=S)N(c2cccc(C(=O)O)c2)C1=O | i | i | -7.6* | i | i
COC(=O)c1ccc(C(=O)OC)c(NC(=O)CCC(=O)O)c1 | i | i | i | i | i
O=C1CCCCC1C(Nc1ccc(Br)cc1)c1ccccc1 (configuration not stated) | i | i | -7.5* | i | i
CN1CCN(C2Cc3cc(F)ccc3Sc3ccc(Cl)cc32)CC1 (configuration not stated) | i | i | -8.3* | i | i
CCOc1ccc(S(=O)(=O)N2CCCC(C(=O)Nc3cccc(C)c3)C2)cc1 (configuration not stated) | i | i | i | i | i
CS(=O)(=O)Nc1ccc(C2=NN(S(C)(=O)=O)C(c3ccc4nccnc4c3)C2)cc1 (configuration not stated) | i | i | i | i | i
CC(NC(=O)c1ccc(CS(=O)(=O)c2ccc(Cl)cc2)o1)c1ccc2c(c1)OCCO2 (configuration not stated) | i | i | -7.4* | i | i
COc1ccc(S(=O)(=O)N2CCCCCC2)cc1C(=O)N(C)Cc1ccc(Cl)cc1Cl | i | i | i | 14* | i
O=C(CSc1nnc2ccccn12)N1CCOCC1 | i | i | i | i | i
COc1cc(/C=C(\C#N)c2ccccn2)cc(OC)c1O | i | i | i | i | 51*
CCCN1C(=O)/C(=C/c2ccc(N3CCOCC3)cc2)NC1=S | i | -6.1* | i | i | i
CN(C)c1ccc(/C=N/c2cc(-c3ccccc3)nn2-c2ccccc2)cc1 | i | i | i | i | i
C/C(=N\NC(=O)COc1ccc(C)cc1[N+](=O)[O-])c1cccs1 | i | -6.5* | i | i | i
COc1ccc(N2CCOCC2)c(NC(=O)COc2cccc(C)c2)c1 | i | i | i | i | i
CCOC(=O)C1=C(CS(=O)(=O)c2ccc(C)cc2)NC(=O)NC1c1ccc(O)c(OC)c1 (configuration not stated) | i | i | i | i | i
Cc1cccc([N+](=O)[O-])c1NC(=O)CN(Cc1ccccc1)Cc1ccccc1 | i | i | -8.6* | i | i
C/C(=N\NC(=O)c1c[nH]c2ccccc12)c1ccccn1 | i | i | i | i | i
SMILES | RGS4 block | MrgX1 antag | RGS4 act | MrgX1 PAM | MrgX1 ag
COc1ccccc1OCC(=O)OCC(=O)Nc1sccc1C(N)=O | i | i | i | i | i
Cc1ccc(-c2cc(C(=O)Nc3cccnc3)c3ccccc3n2)o1 | i | i | i | i | i
Cc1ccc([C@@H]2CC=C(C(=O)O)[C@H](c3ccccc3F)N2S(=O)(=O)c2ccc(C)cc2)cc1 | · | i | · | 8.9* | i
CCCCCCCCNC(=O)/C(C#N)=C/c1ccccc1[N+](=O)[O-] | i | i | -7.9* | i | i
CC1CCCC(C)N1CC(O)COCc1ccccc1F (configuration not stated) | i | i | i | i | i
CC(=O)N1CCN(S(=O)(=O)c2ccc(S(=O)(=O)N3CCCC(C)C3)cc2)CC1 (configuration not stated) | i | i | i | i | i
COC(=O)C(=Cc1ccccc1[N+](=O)[O-])C(=O)OC | i | i | i | i | 50*
CC(=O)c1cccc(Nc2nc(-c3sc(N)nc3C)cs2)c1 | i | i | -7.2* | i | i
C/C(CC(=O)Nc1ccc(Cl)cc1Cl)=N\NC(=O)C(=O)N1CCCC1 | i | i | i | i | i
COc1ccc(Nc2cc(C)c3cc([N+](=O)[O-])ccc3n2)cc1 | i | i | i | i | i
Cc1cc(O)c(C(C[N+](=O)[O-])c2ccc(Cl)cc2Cl)c(=O)o1 (configuration not stated) | i | i | i | i | i
CC1(C)CC2CC(C)(CN2/C=N/c2sc3c(c2C#N)CC(C)(C)NC3(C)C)C1 (configuration not stated) | i | -4.5* | i | i | i
COC(=O)c1cn(CCOc2ccccc2)c2ccccc12 | i | i | i | i | i
CC(C)n1c(O)c(N=NC(=O)Cc2csc(N3CCOCC3)n2)c2ccccc21 | i | i | i | i | i
COc1ccc(O)c(/C=C2/SC(=S)N(Cc3ccccc3)C2=O)c1 | i | -5.1* | i | i | i
COc1ccc(/C=C/C(=O)CC(O)(c2ccccc2)C(F)(F)F)cc1 (configuration not stated) | i | i | i | i | i
CCNc1nc(SCc2ccccc2)nc(N2CCOCC2)n1 | · | i | · | i | i
COc1cc(/C=C(/C#N)C(=O)NC(C)c2ccccc2)cc(OC)c1O (configuration not stated) | i | i | i | i | 59*
